Calls of active or inactive are those of the source. The calls are words filed in the database; no cut-off is given here.
Tests used:
[1] = system: Mus musculus; assay: Antiinflammatory activity against DSS-induced colitis BALB/c mouse model assessed as increase in colon lenght at 10 mg/kg, po qd for 7 days relative to vehicle-treated control; type: functional, organism-based; set-up: dose 10 mg/kg
Procedure, shortened: (§1)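 Female SPF BALB/c mice, 6−8 weeks old; colitis induced by 5% DSS in tap drinking water (renewed every second day) for 7 days. Daily oral dosing for 7 days as suspension/solution in 0.5% carboxymethyl cellulose/2% Tween 80. Daily body weight; DAI per mouse each day from weight loss, occult blood and stool consistency; colon length at autopsy. Mean ± SEM, n = 6−7.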

[2] = system: Mus musculus; assay: Antiinflammatory activity against DSS-induced colitis BALB/c mouse model assessed as decrease in disease activity index at 30 mg/kg, po qd for 7 days relative to vehicle-treated control; type: functional, organism-based; set-up: dose 30 mg/kg; procedure, shortened: as §1
[3] = system: Mus musculus; assay: Toxicity in DSS-induced colitis BALB/c mouse model assessed as overt reactions at 30 mg/kg, po qd for 7 days relative to vehicle-treated control; type: organism-based; set-up: dose 30 mg/kg, route oral; settings: in vivo, 168 h
[4] = system: Mus musculus; assay: Antiinflammatory activity against DSS-induced colitis BALB/c mouse model assessed as increase in colon lenght at 30 mg/kg, po qd for 7 days relative to vehicle-treated control; type: functional, organism-based; set-up: dose 30 mg/kg; procedure, shortened: as §1
[5] = system: Mus musculus; assay: Antiinflammatory activity against DSS-induced colitis BALB/c mouse model assessed as decrease in disease activity index at 10 mg/kg, po qd for 7 days relative to vehicle-treated control; type: functional, organism-based; set-up: dose 10 mg/kg; procedure, shortened: as §1
[6] = system: Mus musculus; assay: Antiinflammatory activity against DSS-induced colitis BALB/c mouse model assessed as decrease in disease activity index at 30 mg/kg, po qd for 7 days measured on day 6 relative to vehicle-treated control; type: functional, organism-based; set-up: dose 30 mg/kg; procedure, shortened: as §1
[7] = system: Mus musculus; assay: Antiinflammatory activity in IL-10 -/- BALB/c mouse assessed as reduction in histological colon damage score at 300 mg/kg, po administered as divided dose 3 times a week for 9 weeks relative to vehicle-treated control; type: functional, organism-based; set-up: dose 300 mg/kg
Procedure, shortened: (§2)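 IL-10−/− BALB/c-background mice, bred SPF, treated from 6−8 weeks of age by oral gavage of 300 mg/kg/week in distilled water (vehicle), Mon/Wed/Fri, for 9 weeks. Weight, rectal bleeding and prolapse monitored. At 9 weeks serum SAA was measured by sandwich ELISA. Proximal colon (1 cm) was fixed, H&E-stained and scored blinded by two observers (maximum 4). n = 9 vehicle, 11 treated; Student's t test.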

[8] = system: Mus musculus; assay: Antiinflammatory activity against DSS-induced colitis BALB/c mouse model assessed as reduction in IL6 level at 30 mg/kg, po qd for 7 days measured on day 7 relative to vehicle-treated control; type: functional, organism-based; set-up: dose 30 mg/kg
Procedure, shortened: (§3)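 DSS colitis in female BALB/c mice (5% DSS in drinking water, 7 days, daily oral dosing). At autopsy, colon remaining after histology sampling snap-frozen, stored at −20 °C, thawed, contents removed, chopped and homogenized; supernatant protein determined. IL1b, IL6 and TNFα in colon supernatant by sandwich ELISA, expressed as ng/mg. Mean ± SEM, n = 6−7.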

[9] = system: Mus musculus; assay: Antiinflammatory activity in IL-10 -/- BALB/c mouse assessed as prevention of rectal bleeding at 300 mg/kg, po administered as divided dose 3 times a week for 9 weeks relative to vehicle-treated control; type: functional, organism-based; set-up: dose 300 mg/kg; procedure, shortened: as §2
[10] = system: Mus musculus; assay: Antiinflammatory activity against po dosed DSS-induced colitis BALB/c mouse model assessed as reduction in shortening of colon administered daily once for 7 days measured on day 7 relative to vehicle-treated control; type: functional, organism-based; procedure, shortened: as §1
[11] = system: Mus musculus; assay: Antiinflammatory activity against po dosed DSS-induced colitis BALB/c mouse model assessed as decrease in disease activity index administered daily once for 7 days measured on day 7 relative to vehicle-treated control; type: functional, organism-based; procedure, shortened: as §1
[12] = system: Mus musculus; assay: Antiinflammatory activity against po dosed DSS-induced colitis BALB/c mouse model assessed as reduction in IL1b level administered daily once for 7 days measured on day 7 relative to vehicle-treated control; type: functional, organism-based; procedure, shortened: as §3
[13] = system: Mus musculus; assay: Antiinflammatory activity against po dosed DSS-induced colitis BALB/c mouse model assessed as reduction in TNFalpha level administered daily once for 7 days measured on day 7 relative to vehicle-treated control; type: functional, organism-based; procedure, shortened: as §3
[14] = system: Mus musculus; assay: Antiinflammatory activity against DSS-induced colitis BALB/c mouse model assessed as reduction in TNFalpha level at 30 mg/kg, po qd for 7 days measured on day 7 relative to vehicle-treated control; type: functional, organism-based; set-up: dose 30 mg/kg; procedure, shortened: as §3
[15] = system: Mus musculus; assay: Antiinflammatory activity in IL-10 -/- BALB/c mouse assessed as prevention of rectal prolapse at 300 mg/kg, po administered as divided dose 3 times a week for 9 weeks relative to vehicle-treated control; type: functional, organism-based; set-up: dose 300 mg/kg; procedure, shortened: as §2
[16] = system: Mus musculus; assay: Antiinflammatory activity against DSS-induced colitis BALB/c mouse model assessed as reduction in IL1b level at 30 mg/kg, po qd for 7 days measured on day 7 relative to vehicle-treated control; type: functional, organism-based; set-up: dose 30 mg/kg; procedure, shortened: as §3
[17] = system: Mus musculus; assay: Antiinflammatory activity in IL-10 -/- BALB/c mouse assessed as prevention of weight loss at 300 mg/kg, po administered as divided dose 3 times a week for 9 weeks relative to vehicle-treated control; type: functional, organism-based; set-up: dose 300 mg/kg; procedure, shortened: as §2
[18] = system: Mus musculus; assay: Antiinflammatory activity against po dosed DSS-induced colitis BALB/c mouse model assessed as reduction in IL6 level administered daily once for 7 days measured on day 7 relative to vehicle-treated control; type: functional, organism-based; procedure, shortened: as §3
[19] = system: Mus musculus; assay: Antiinflammatory activity against po dosed DSS-induced colitis BALB/c mouse model assessed as reduction in histological colon damage score administered daily once for 7 days measured on day 7; type: functional, organism-based
Procedure, shortened: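 After 7 days of 5% DSS with daily oral dosing, about 1 cm distal colon was fixed in 10% formaldehyde-saline, paraffin-embedded, cut into 5 μm serial sections and H&E-stained. Scoring covered cell infiltration (0−3) and extent of injury (0−3), done blinded by two independent observers.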

[20] = system: Mus musculus; assay: Antiinflammatory activity against DSS-induced colitis BALB/c mouse model assessed as prevention of body weight loss at 10 mg/kg, po qd for 7 days relative to vehicle-treated control; type: functional, organism-based; set-up: dose 10 mg/kg; procedure, shortened: as §1

| SMILES | Activity [1] | Activity [2] | Activity [3] | Activity [4] | Activity [5] | Activity [6] | Activity [7] | Activity [8] | Activity [9] | Activity [10] | Activity [11] | Activity [12] | Activity [13] | Activity [14] | Activity [15] | Activity [16] | Activity [17] | Activity [18] | Activity [19] | Activity [20] |
| --- | --- | --- | --- | --- | --- | --- | --- | --- | --- | --- | --- | --- | --- | --- | --- | --- | --- | --- | --- | --- |
| O=C(O)c1ccc(C[C@]2(C3=Cc4ccccc4C3)Cc3ccccc3[C@H]2O)cc1 | inactive | Active | Non-toxic | Active | inactive | – | – | – | – | – | – | – | – | – | – | – | – | – | – | – |
| O=C(O)c1ccc(C[C@]2(C3=Cc4ccccc4C3)Cc3ccccc3[C@@H]2O)cc1 | – | Active | Non-toxic | Active | – | inactive | – | – | – | – | – | – | – | – | – | – | – | – | – | – |
| O=C(O)c1ccc(C[C@@]2(C3=Cc4ccccc4C3)Cc3ccccc3[C@H]2O)cc1 [listing 1 of 2 here] | – | – | Non-toxic | – | – | – | – | – | – | – | – | – | – | – | – | – | – | – | – | – |
| O=C(O)c1ccc(C[C@@]2(C3=Cc4ccccc4C3)Cc3ccccc3[C@H]2O)cc1 [listing 2 of 2 here] | Active | Active | – | Active | Active | – | Active | Active | inactive | Dose-dependent effect | Dose-dependent effect | Dose-dependent effect | Dose-dependent effect | Active | inactive | Active | inactive | Dose-dependent effect | Dose-dependent effect | Active |
